The test system of data set [1] is MDA-MB-468. In words: Antiproliferative activity against human MDA-MB-468 cells assessed as reduction in cell proliferation measured after 72 hrs by celltiter-glo assay. It counts as functional, cell-based. The note with it: MDA-MB-468, 72 h. An outline of the steps:
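Cells in RPMI 1640 with 10% heat-inactivated FBS at 37°C and 5% CO₂ were seeded at 2 to 3 × 10³ per well. […] Growth was read as cellular ATP by CellTiter-Glo.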

The test system of data set [2] is A-431. The data set can be described thus: Synergistic antiproliferative activity against human A-431 cells assessed as combination index at ED50 measured after 72 hrs in presence of erlotinib by celltiter-glo assay. It counts as functional. An outline of the steps:
(§1)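 Cells were seeded at 2–3 × 10³ per well in RPMI 1640 with 10% FBS. At 24 h, MK-2206 and the partner drug were added simultaneously at constant concentration ratios spanning each agent's IC₅₀, for 72 h. Growth was read as cellular ATP by CellTiter-Glo. CI was taken from median-effect plots of each agent alone and in combination (Chou–Talalay), at ED₅₀, ED₇₅ and ED₉₀.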
On the technique in general: Cellular ATP, detected with luciferase, serves as a proxy for viable cell number.

The subject of data set [3] is NCI-H292. The data set can be described thus: Synergistic antiproliferative activity against human NCI-H292 cells assessed as combination index at ED50 measured after 72 hrs in presence of erlotinib by celltiter-glo assay. In kind it is functional.
The test system of data set [4] is NCI-H1299. The data set can be described thus: Synergistic antiproliferative activity against human NCI-H1299 cells assessed as combination index at ED90 measured after 72 hrs in presence of erlotinib by celltiter-glo assay. It counts as functional.
Data set [5] in a line: Toxicity in human NCI-H292 cells xenografted CD-1 mouse assessed as weight loss at 360 mg/kg, po administered once a week for 2 weeks starting 2 hrs post-erlotinib treatment and measured during compound dosing. It counts as organism-based. The following applies: in vivo, 336 h. An outline of the steps:
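NCI-H292 cells in 50% Matrigel/PBS injected s.c. into flank of female CD1-nude mice; dosing began after 2 wk at mean tumour 0.2 cm³, n = 5/group. […] Body weight and signs monitored; treatment ended day 16.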
Background: A xenograft is tissue or cells of one species grown in another, often human tumour cells in immunodeficient mice.

In data set [6] the test system is SK-BR-3. In words: Synergistic antiproliferative activity against lapatinib pretreated human SK-BR-3 cells assessed as combination index at ED50 measured after 72 hrs by celltiter-glo assay. In kind it is functional.
Data set [7] relates to NCI-N87. The data set can be described thus: Synergistic antiproliferative activity against lapatinib pretreated human NCI-N87 cells assessed as combination index at ED50 measured after 72 hrs by celltiter-glo assay. In kind it is functional.
Data set [8] concerns SK-BR-3. The data set can be described thus: Synergistic antiproliferative activity against lapatinib pretreated human SK-BR-3 cells assessed as combination index at ED75 measured after 72 hrs by celltiter-glo assay. It counts as functional.
Data set [9] deals with HCC70. The data set can be described thus: Synergistic antiproliferative activity against human HCC70 cells assessed as combination index at ED90 treated 24 hrs prior to lapatinib and measured after 72 hrs by celltiter-glo assay. The following applies: time 96 hrs. In kind it is functional.
Data set [10] deals with MDA-MB-468. In words: Synergistic antiproliferative activity against lapatinib pretreated human MDA-MB-468 cells assessed as combination index at ED90 measured after 72 hrs by celltiter-glo assay. In kind it is functional.
Data set [11] relates to NCI-N87. The data set can be described thus: Synergistic antiproliferative activity against human NCI-N87 cells assessed as combination index at ED90 measured after 96 hrs in presence of lapatinib by celltiter-glo assay. It counts as functional.
Data set [12] has as its system HCC70. The data set can be described thus: Induction of apoptosis in human HCC70 cells assessed as increase in caspase-3/7 activity at 3 umol/L measured after 48 hrs in presence of lapatinib by caspase-glo 3/7 assay relative to control. It counts as functional. The note with it: dose 3 µmol/L. An outline of the steps:
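HCC70 cells were grown in RPMI 1640 with 10% heat-inactivated FBS at 37°C in 5% CO₂. They were exposed for 48 h to MK-2206 (0, 0.03, 0.3, 3 µmol/L), with or without lapatinib (0, 1, 3, 5, 10 µmol/L). Caspase-3/7 activity was read by Caspase-Glo 3/7 luminescence and expressed as fold induction over the DMSO vehicle control. The experiment was run twice, and representative data were reported.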

Data set [13] has as its system BT-474. In words: Synergistic antiproliferative activity against docetaxel pretreated human BT-474 cells assessed as combination index at ED90 measured after 72 hrs by celltiter-glo assay. It counts as functional.
In data set [14] the test system is SK-BR-3. The data set can be described thus: Synergistic antiproliferative activity against human SK-BR-3 cells assessed as combination index at ED50 measured after 72 hrs in presence of docetaxel by celltiter-glo assay. It counts as functional.
Data set [15] concerns MDA-MB-231. In words: Synergistic antiproliferative activity against human MDA-MB-231 cells assessed as combination index at ED75 measured after 72 hrs in presence of docetaxel by celltiter-glo assay. It counts as functional. An outline of the steps:
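Cells grown in RPMI 1640 with 10% heat-inactivated FBS at 37°C, 5% CO₂. Seeded at 2 to 3 × 10³ per well; drugs added 24 h later. […] Viability read as cellular ATP by CellTiter-Glo. CI calculated by Chou–Talalay from median-effect plots at ED50, ED75 and ED90.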

For data set [16], the system named is A2780. In words: Synergistic antiproliferative activity against human A2780 cells assessed as combination index at ED50 measured after 72 hrs in presence of 5-FU by celltiter-glo assay. In kind it is functional. An outline of the steps: as §1
The subject of data set [17] is A2780. In words: Synergistic antiproliferative activity against human A2780 cells assessed as combination index at ED50 measured after 72 hrs in presence of carboplatin by celltiter-glo assay. In kind it is functional. An outline of the steps:
as §1

In data set [18] the test system is A2780. In words: Cell cycle arrest in human A2780 cells assessed as increase in accumulation of cells at sub-G1 phase measured after 72 hrs in presence of camptothecin by propidium iodide staining based flow cytometry. It counts as functional. Background: Flow cytometry measures light scatter and fluorescence of single cells or particles in a stream.
In data set [19] the test system is NCI-H460. The data set can be described thus: Antitumor activity against human NCI-H460 cells xenografted in CD1 nude mouse assessed as reduction in tumor volume at 120 mg/kg, po administered 3 times per week for 2 weeks in presence of carboplatin by caliper method. In kind it is functional, organism-based. An outline of the steps:
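NCI-H460 cells were injected s.c. in Matrigel/PBS into CD1-nude mice (female in the carboplatin study). Mice were randomized at 0.2 cm³, n = 5. Carboplatin was given at 50 mg/kg or gemcitabine at 100 mg/kg, i.v. in saline, on days 0 and 7. MK-2206 (30% Captisol) was given at 120 mg/kg po on days 0, 2, 4, 7, 9, 11. Tumors measured by caliper twice weekly.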

A short description of data set [20]: Toxicity in human NCI-H460 cells xenografted CD1 nude mouse assessed as body weight loss at 120 mg/kg, po administered 3 times per week for 2 weeks measured on day 14 to 16 in presence of carboplatin. In kind it is organism-based. The note with it: in vivo, 336 h, time 14-16 day. An outline of the steps:
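NCI-H460 cells in 50% Matrigel/PBS injected s.c. into flank of CD1-nude mice; randomized at mean tumour 0.2 cm³ (n = 5). MK-2206 in 30% Captisol, 120 mg/kg p.o. days 0, 2, 4, 7, 9, 11. Carboplatin 50 mg/kg i.v. in saline days 0 and 7 (from day 12 after implant), or gemcitabine 100 mg/kg i.v. in saline days 0 and 7 (from day 8). Body weight monitored.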

Data set [21] has as its system NCI-H1993. In words: Synergistic antiproliferative activity against human NCI-H1993 cells assessed as combination index at ED25 to ED90 measured after 72 hrs in presence of gemcitabine by celltiter-glo assay. In kind it is functional.
The target in data set [22] is RAC-alpha serine/threonine-protein kinase (Homo sapiens) (UniProt P31749). In words: Inhibition of AKT phosphorylation at S473 residue in human NCI-H661 cells at 3 umol/L measured after 4 to 24 hrs in presence of gemcitabine by MSD assay. The following applies: time 4-24 hrs.
Chain of RAC-alpha serine/threonine-protein kinase (Homo sapiens) (P31749 whole entry): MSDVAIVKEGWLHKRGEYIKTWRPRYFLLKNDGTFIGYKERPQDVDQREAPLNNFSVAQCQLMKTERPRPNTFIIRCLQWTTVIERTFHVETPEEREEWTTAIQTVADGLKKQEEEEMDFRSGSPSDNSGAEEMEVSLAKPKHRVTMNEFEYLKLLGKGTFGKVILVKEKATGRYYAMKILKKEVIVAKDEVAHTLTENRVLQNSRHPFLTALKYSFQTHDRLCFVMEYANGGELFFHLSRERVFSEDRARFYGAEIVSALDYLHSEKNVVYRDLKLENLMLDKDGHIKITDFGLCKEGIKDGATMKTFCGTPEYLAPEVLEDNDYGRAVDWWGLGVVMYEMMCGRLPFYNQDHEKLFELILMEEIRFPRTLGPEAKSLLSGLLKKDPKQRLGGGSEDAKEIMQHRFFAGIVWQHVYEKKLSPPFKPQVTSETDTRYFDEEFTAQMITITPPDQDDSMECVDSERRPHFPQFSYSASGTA

The source made the active and inactive calls. The calls are words filed in the database; no cut-off is given here.

One may read the IC50 as the midpoint of a concentration-inhibition curve. Consider `Cl.NC1(c2ccc(-c3nc4ccn5c(=O)[nH]nc5c4cc3-c3ccccc3)cc2)CCC1`, for which the 50% inhibitory concentration (IC50) in data set [1] is 2600 nM. Also, the CI50 is 0.42 in data set [2]; 0.44 in [3]; 0.18 in data set [6]; 0.18 in data set [7]; 0.8 in data set [14]; 0.68 in [16]. Also, the CI50 in [17] was determined as 0.49. In addition, the CI90 in data set [4] was 0.52; in data set [9], 0.18; in [10], 0.18; in [11] it was 0.18; in data set [13], 0.3. The Activity entry in [5] was “Toxic”; in data set [18], “Dose-Dependent Effect”; in [20], “Non-Toxic”. The CI75 is 0.18 in [8] and 0.7 in data set [15]. For the same compound, the “fold change (FC)” value in data set [12] is given as 7. For the same compound, the result in [19] was Active. In addition, the CI in data set [21] worked out at 0.14. Further, in data set [22], the inhibition result is “Active”.
